Results reported in ChEMBL document CHEMBL4513216, “Probing the Open Global Health Chemical Diversity Library for Multistage-Active Starting Points for Next-Generation Antimalarials” (ACS Infect Dis, 2020).

Assay: Toxicity liver stage against HepG2, at 10uM
Type: cell-based
Set-up: test concentration 10 uM, cell line HepG2-A16-CD81EGFP
Settings: human, HepG2-A16-CD81EGFP cells; read-out: INHIBITION
Summary of the method: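 Uninfected HepG2-A16-CD81EGFP cells, 3 × 10^3 per well, 1536-well, plated on prespotted compound at 10 μM final, parasite-free screening media added to match infected plates; puromycin 10 μM positive, DMSO 0.5% negative; run in parallel with 48 h PbLuc assay at 37 °C, 5% CO2; viability by CellTiter-Glo luminescence, normalized to controls.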

| SMILES | cytotoxicity at 10 µM [%] |
| --- | --- |
| CC(=O)N1CCC(n2ccc(-c3cnc(NCC(C)C)nc3)n2)CC1 | -9.13 |
| CNS(=O)(=O)c1c(C)sc2ccccc12 | 4.18 |
| COCC1(C(=O)N[C@H]2CN(c3ccnc(C)c3)C[C@@H]2C2CC2)CCC1 | -160 |
| COC1(CNC(=O)c2ccc(Cl)c(Cl)c2)CCSC1 (stereo not given) | 2.05 |
| COc1ccc(CNC(C)c2cccc(Cl)c2)c(OC)c1OC (stereo not given) | 14 |
| Cc1cnccc1NCCNC1CCSCC1 | -9.44 |
| CCc1nc(C(=O)N2CCOCC2)nn1-c1ccccc1Cl | -9.29 |
| O=C(c1cnccn1)N1CCN(Cc2ccncc2)c2ncccc2C1 | -2.72 |
| FC1(F)CCN(Cc2ccncc2)CC12CCN(Cc1ccccn1)C2 (stereo not given) | 10.2 |
| Cc1cccnc1NCCNC(=O)c1cnc(-c2ccccn2)nc1O | 26.4 |
| Cc1cnn(CCNCC(=O)NCC2(c3ccccc3)CCC2)c1 | 5.87 |
| CN1CCN(C2CCN(c3ccnc(-c4ccccc4)n3)CC2)C1=O | 59.7 |
| CN1CCN(C(=O)C2(S(C)(=O)=O)CCCC2)Cc2ccccc21 | -4.96 |
| Cc1ccc(-c2n[nH]cc2CNCC2CCN(CC(F)(F)F)C2)o1 (stereo not given) | 6.99 |
| Cc1cccc(CNC2(CCO)CCOCC2)c1C | -14.9 |
| Fc1cccc(Cl)c1CNCCCOc1ccccn1 | -3.33 |
| CC(C)(C)c1nnc(CN2CCOC(Cn3cccn3)C2)o1 (stereo not given) | -10.2 |
| c1ccc(C2Cn3ccnc3CN2Cc2ncc[nH]2)cc1 (stereo not given) | -2.8 |
| CC(NC(=O)N(C)Cc1ccncc1)c1cn(-c2ccccc2)nn1 (stereo not given) | -47.7 |
| Cc1nc(CN2CCN(C(=O)Cc3cccc(Cl)c3)CC2)no1 | -4.76 |
| COc1ccc(-c2cnc(N(C)C)nc2C2CNCCO2)cc1 (stereo not given) | -1.4 |
| CCCc1nc(N2CCCN3CCC[C@H]3C2)c2cnn(C)c2n1 | -129 |
| CCn1ccc(-c2cc(NCCCOc3cccc(C)c3)nc(C)n2)n1 | -5.65 |
| CC(=O)c1cccc(NC(=O)NCCCc2nc(C(C)C)no2)c1 | 2.16 |
| O=C(c1ccc2nccnc2c1)N1C[C@@H](CN2CCCC2)[C@@H](CO)C1 | 4.23 |
| CN1CCN(C[C@H]2CC[C@@H](Cc3ccc(CN4CCCC4)cc3)O2)CC1 | -7.32 |
| CC(C)CC(C#N)NC(=O)c1ccc(Oc2cccnc2)cc1 (stereo not given) | -11.4 |
| CCNc1ncc(CN2C[C@@H]3CC[C@H]2CN(C(=O)C2CCC2)C3)cn1 | 6.29 |

| SMILES | cytotoxicity at 10 µM [%] |
| --- | --- |
| O=C(c1cc2ccccc2[nH]1)N1CCCCC1Cn1cccn1 (stereo not given) | 1.27 |
| CNC(=O)[C@@H]1CN(C(=O)C(C)C)C[C@H]1c1ccnc(N2CCCC2)n1 | 0.791 |
| CC(C)(C)NC(=O)c1ccc(COCC(F)(F)F)o1 | -0.585 |
| COc1cccc(Nc2nc(C3CCNCC3)c3sc(C)c(C)n23)c1 | 4.24 |
| Cc1cc(C(=O)NCc2cccnc2N2CCc3ccccc3C2)[nH]n1 | 14.4 |
| COCC(=O)N1CCN(S(=O)(=O)c2ccccc2)[C@@H](C(=O)OC)C1 | 1.03 |
| Cc1n[nH]c(C)c1CCNC(=O)Nc1ccc2c(c1)COC2 | -20.4 |
| C[S+]([O-])c1nncn1CCc1ccccc1 (stereo not given) | -12.6 |
| CC(=O)N1CCC(C(=O)NCc2cc[nH]n2)(c2ccccc2)CC1 | -0.037 |
| CC(C)c1nsc(N2CCc3sccc3C2)n1 | 20.9 |
| CC(C)Sc1ccc(C(C)NC(=O)Cn2cccnc2=O)cc1 (stereo not given) | 16.8 |
| Cc1ccc(C2COCCN2C(=O)c2cccc(N(C)C)c2)o1 (stereo not given) | 8.99 |
| Cc1ncoc1C(=O)N1CCCC(C(=O)c2cccc(OC(C)C)c2)C1 (stereo not given) | 8.84 |
| CC(C)c1nc(C2CCCN(C(=O)CCn3cncn3)C2)no1 (stereo not given) | -21.1 |
| CS(=O)(=O)Nc1cccc(CNC(=O)CCNC(=O)c2cccs2)c1 | 0.466 |
| CCc1ccsc1C(=O)N1CCS(=O)(=O)CC1 | 5.36 |
| CN(C)CCn1nc(C2CCN(Cc3ccccc3)C2)c2cccnc21 (stereo not given) | -7.47 |
| c1cc(CN2CCOCC3(CCN(C4CCOCC4)C3)C2)ccn1 (stereo not given) | 0.866 |
| O=C(c1cccc(Cn2ccnc2)c1)N1CCCC(n2ccnc2)C1 (stereo not given) | -6.61 |
| CCn1cc(CN2CCC(NS(C)(=O)=O)CC2)cc1C#N | -4.18 |
| COc1cccc(CNC(=O)N2CCN(Cc3cc(C)on3)CC2)c1 | -1.58 |
| O=C(c1cc(C2CC2)no1)N1C[C@@H]2CC[C@H]1CN(Cc1ccccn1)C2 | 2.21 |
| Cc1nc(C(C)C)sc1C(=O)N1CCC(N2CCSCC2)CC1 | -3.54 |
| O=c1[nH]c2cc3c(cc2cc1CN1CCCC1c1ccccn1)OCO3 (stereo not given) | -4.5 |
| Cc1nc(C(=O)N(C)CC2CCCO2)nn1-c1ccccc1C(C)C (stereo not given) | -3.62 |
| O=C(CCn1ccc2ccc(F)cc21)/N=c1\[nH]nc(C2CCCO2)s1 (stereo not given) | -0.0308 |
| CC(C)C(C)(O)CNC(=O)Nc1ccccn1 (stereo not given) | 4.77 |
